Data from ChEMBL document CHEMBL1124581, “Synthesis and hypolipidemic and antidiabetogenic activities of beta,beta,beta',beta'-tetrasubstituted, long-chain dioic acids” (J Med Chem, 1989).

Columns and labels:
ATP-citrate synthase [1] = target: T1, ATP-citrate synthase (Rattus norvegicus, UniProt P16638); test: Inhibition against ATP-citrate lyase in rat liver.
T1 sequence (P16638 whole entry): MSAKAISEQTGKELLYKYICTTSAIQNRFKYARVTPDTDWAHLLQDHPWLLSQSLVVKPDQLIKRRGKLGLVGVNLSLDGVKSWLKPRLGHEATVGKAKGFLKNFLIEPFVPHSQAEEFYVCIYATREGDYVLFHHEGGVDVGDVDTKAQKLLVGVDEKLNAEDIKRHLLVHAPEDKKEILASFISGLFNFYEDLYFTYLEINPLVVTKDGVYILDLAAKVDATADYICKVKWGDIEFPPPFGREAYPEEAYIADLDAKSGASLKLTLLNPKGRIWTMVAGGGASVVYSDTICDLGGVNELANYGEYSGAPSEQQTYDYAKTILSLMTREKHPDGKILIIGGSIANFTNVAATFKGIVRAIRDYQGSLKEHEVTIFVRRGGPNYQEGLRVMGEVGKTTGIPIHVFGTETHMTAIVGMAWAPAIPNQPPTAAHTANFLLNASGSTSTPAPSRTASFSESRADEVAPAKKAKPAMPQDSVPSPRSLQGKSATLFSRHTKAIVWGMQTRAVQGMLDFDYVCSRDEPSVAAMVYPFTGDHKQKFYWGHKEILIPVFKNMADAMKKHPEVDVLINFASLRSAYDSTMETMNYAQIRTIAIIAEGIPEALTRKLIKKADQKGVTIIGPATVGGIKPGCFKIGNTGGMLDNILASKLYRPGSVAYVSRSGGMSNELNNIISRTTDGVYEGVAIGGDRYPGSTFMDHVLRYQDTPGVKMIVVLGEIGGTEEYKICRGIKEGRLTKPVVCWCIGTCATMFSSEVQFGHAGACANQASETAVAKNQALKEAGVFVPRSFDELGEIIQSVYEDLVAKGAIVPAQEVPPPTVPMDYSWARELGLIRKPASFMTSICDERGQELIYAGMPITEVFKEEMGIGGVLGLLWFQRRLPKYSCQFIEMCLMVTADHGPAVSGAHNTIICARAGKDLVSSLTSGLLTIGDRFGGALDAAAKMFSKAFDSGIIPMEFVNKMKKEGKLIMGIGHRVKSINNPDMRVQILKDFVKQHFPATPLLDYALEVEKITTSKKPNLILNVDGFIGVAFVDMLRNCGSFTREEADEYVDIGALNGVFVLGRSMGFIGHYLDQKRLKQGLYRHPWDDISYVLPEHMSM
How it was run: (§1)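 Liver citrate lyase activity measured across varying concentrations of homologue. Ki (mM) determined from a Dixon plot.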

Rattus norvegicus [2] = test: Hypolipidemic activity in rats by evaluating the plasma triacylglycerol level at a dose of 10 mg/kg for seven days; type: functional
How it was run: (§2)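 Male Lewis rats, 150–180 g, fed standard chow ad libitum. Compound given orally as a suspension in 1% aqueous tylose; controls received vehicle. Blood taken from the retrobulbar venous plexus 3 h after dosing. Plasma cholesterol and triacylglycerols measured spectrophotometrically with enzymatic kits.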

Rattus norvegicus [3] = test: Hypolipidemic activity in rats by evaluating the plasma cholesterol level at a dose of 10 mg/kg for seven days; type: functional; how it was run: as §2
Rattus norvegicus [4] = species: Rattus norvegicus; test: Inhibition of lipid synthesis, by incorporation of 3H20 into 3-beta-hydroxysterols in cultured rat hepatocytes; type: functional; conditions: Hepatocyte, read-out: I50
How it was run: (§3)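 Cultured rat hepatocytes incubated with varying concentrations of homologue. 3H2O incorporation into saponified fatty acids and 3-β-hydroxysterols measured. I50 = concentration (mM) giving 50% inhibition.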

Rattus norvegicus [5] = species: Rattus norvegicus; test: Inhibition of lipid synthesis, by incorporation of 3H20 into saponified fatty acids in cultured rat hepatocytes; type: functional; conditions: Hepatocyte, read-out: I50; how it was run: as §3
Rattus norvegicus [6] = species: Rattus norvegicus; test: Percent inhibition of lipid synthesis by incorporation of 3H20 into saponified fatty acids in rat; type: functional; set-up: concentration or dose not given beside the values
How it was run: (§4)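 Rats fed for 3 consecutive days a carbohydrate-rich fat-free diet containing analogue (0.1% w/w for core-substituted series; 0.25% w/w for chain-length homologues). 10 mCi 3H2O given ip; liver taken 1 h later. 3H2O incorporation into liver saponified fatty acids and 3-β-hydroxysterols is expressed as % of untreated rats (untreated n = 3 or 4, mean ± SD).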

[7] = target: Peroxisomal bifunctional enzyme (Rattus norvegicus) (UniProt P07896); test: Liver peroxisomal enoyl-CoA hydratase activity in rats
Rattus norvegicus [8] = species: Rattus norvegicus; test: Percent of hypolipidemic activity in rats by evaluating the plasma cholesterol level at 0.1%(w/w) in diet for three days; type: functional
How it was run: (§5)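 Rats treated 3 days with 0.1% (w/w) analogue in diet. Plasma triacylglycerols and cholesterol (mg %) compared with untreated rats (mean ± SD, n = 3).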

Rattus norvegicus [9] = test: In vivo percent inhibition of lipid synthesis, by incorporation of 3H20 into liver saponified fatty acids in rat, at 0.1%(w/w) in diet for three days; type: functional; conditions: values are per cent of control; how it was run: as §4
Rattus norvegicus [10] = species: Rattus norvegicus; test: Percent of hypolipidemic activity in rats by evaluating the plasma triacylglycerol level at 0.1%(w/w) in diet for three days; type: functional; how it was run: as §5
[11] = target: Peroxisomal bifunctional enzyme (Rattus norvegicus) (UniProt P07896); test: Percent of liver peroxisomal enoyl-CoA hydratase activity in rats
Rattus norvegicus [12] = test: In vivo lipid synthesis as percent of nontreated control by incorporation of 3H20 into 3-beta-hydroxysterols in rat, at 0.1%(w/w) in diet for three days
ATP-citrate synthase [13] = target: T1, ATP-citrate synthase; test: Inhibition against ATP-citrate lyase in liver; type: tissue-based; how it was run: as §1
[14] = target: Enoyl-CoA hydratase (Rattus norvegicus) (UniProt P07896); test: Liver peroxisomal enoyl-CoA hydratase activity in rats, at 0.00(w/w) in diet
How it was run: (§6)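 Hebrew University strain rats, 140–160 g, starved 48 h, then pair-refed for 3 consecutive nights a 15-g meal of high-carbohydrate fat-free powdered diet, with or without analogue mixed into the diet at the stated % (w/w). The morning after the last meal, 10 mCi 3H2O in saline given ip; rats killed 1 h later. Readouts: liver lipid 3H2O incorporation, plasma lipids, peroxisomal enoyl-CoA hydratase, CN-insensitive palmitoyl-CoA oxidation. Mean ± SD, n = 4.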

[15] = target: Enoyl-CoA hydratase (Rattus norvegicus) (UniProt P07896); test: Liver peroxisomal palmitoyl-CoA oxidation activity in rats, at 0.00(w/w) in diet; how it was run: as §6
[16] = target: Enoyl-CoA hydratase (Rattus norvegicus) (UniProt P07896); test: Liver peroxisomal palmitoyl-CoA oxidation activity in rats, at 0.15(w/w) in diet; how it was run: as §6
[17] = target: Enoyl-CoA hydratase (Rattus norvegicus) (UniProt P07896); test: Liver peroxisomal palmitoyl-CoA oxidation activity in rats, at 0.30(w/w) in diet; how it was run: as §6
Rattus norvegicus [18] = species: Rattus norvegicus; test: Inhibition of lipid synthesis, evaluated by incorporation of 3H20 at 0.00(w/w) into liver cholesterol in rat; type: functional
Rattus norvegicus [19] = species: Rattus norvegicus; test: Inhibition of lipid synthesis, evaluated by incorporation of 3H20 at 0.00(w/w) into liver saponified fatty acids in rat; type: functional
Rattus norvegicus [20] = species: Rattus norvegicus; test: Inhibition of lipid synthesis, evaluated by incorporation of 3H20 at 0.15(w/w) into liver cholesterol in rat; type: functional
Rattus norvegicus [21] = species: Rattus norvegicus; test: Inhibition of lipid synthesis, evaluated by incorporation of 3H20 at 0.30(w/w) into liver cholesterol in rat; type: functional
Rattus norvegicus [22] = species: Rattus norvegicus; test: Inhibition of lipid synthesis, evaluated by incorporation of 3H20 at 0.30(w/w) into liver saponified fatty acids in rat; type: functional
Rattus norvegicus [23] = species: Rattus norvegicus; test: Hypolipidemic activity in rats by evaluating the plasma cholesterol level at 0.00 dose (% w/w) in diet; type: functional; how it was run: as §6
Rattus norvegicus [24] = species: Rattus norvegicus; test: Hypolipidemic activity in rats by evaluating the plasma cholesterol level at 0.15 dose (% w/w) in diet; type: functional; how it was run: as §6
Rattus norvegicus [25] = species: Rattus norvegicus; test: Hypolipidemic activity in rats by evaluating the plasma cholesterol level at 0.30 dose (% w/w) in diet; type: functional; how it was run: as §6
Rattus norvegicus [26] = species: Rattus norvegicus; test: Hypolipidemic activity in rats by evaluating the plasma triacylglycerol level at 0.00 (% w/w)in diet; type: functional; how it was run: as §6
Rattus norvegicus [27] = species: Rattus norvegicus; test: Hypolipidemic activity in rats by evaluating the plasma triacylglycerol level at 0.15 (% w/w)in diet; type: functional; how it was run: as §6
Rattus norvegicus [28] = species: Rattus norvegicus; test: Hypolipidemic activity in rats by evaluating the plasma triacylglycerol level at 0.30 (% w/w)in diet; type: functional; how it was run: as §6
ATP-citrate synthase [29] = target: T1, ATP-citrate synthase; test: Inhibition against ATP-citrate lyase in rat liver; type: tissue-based; how it was run: as §1
Rattus norvegicus [30] = species: Rattus norvegicus; test: Hypolipidemic activity in rats by evaluating the plasma cholesterol level at 0.1%(w/w) in diet for three days
ATP-citrate synthase [31] = target: T1, ATP-citrate synthase; test: Inhibition against ATP-citrate lyase in liver.; type: tissue-based
How it was run: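 Liver ATP-citrate lyase activity was followed across varying inhibitor concentrations, and Ki was derived from a Dixon plot. The methods otherwise refer to an earlier report.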

Peroxisomal bifunctional enzyme (Rattus norvegicus), sequence (P07896 whole entry, looked up): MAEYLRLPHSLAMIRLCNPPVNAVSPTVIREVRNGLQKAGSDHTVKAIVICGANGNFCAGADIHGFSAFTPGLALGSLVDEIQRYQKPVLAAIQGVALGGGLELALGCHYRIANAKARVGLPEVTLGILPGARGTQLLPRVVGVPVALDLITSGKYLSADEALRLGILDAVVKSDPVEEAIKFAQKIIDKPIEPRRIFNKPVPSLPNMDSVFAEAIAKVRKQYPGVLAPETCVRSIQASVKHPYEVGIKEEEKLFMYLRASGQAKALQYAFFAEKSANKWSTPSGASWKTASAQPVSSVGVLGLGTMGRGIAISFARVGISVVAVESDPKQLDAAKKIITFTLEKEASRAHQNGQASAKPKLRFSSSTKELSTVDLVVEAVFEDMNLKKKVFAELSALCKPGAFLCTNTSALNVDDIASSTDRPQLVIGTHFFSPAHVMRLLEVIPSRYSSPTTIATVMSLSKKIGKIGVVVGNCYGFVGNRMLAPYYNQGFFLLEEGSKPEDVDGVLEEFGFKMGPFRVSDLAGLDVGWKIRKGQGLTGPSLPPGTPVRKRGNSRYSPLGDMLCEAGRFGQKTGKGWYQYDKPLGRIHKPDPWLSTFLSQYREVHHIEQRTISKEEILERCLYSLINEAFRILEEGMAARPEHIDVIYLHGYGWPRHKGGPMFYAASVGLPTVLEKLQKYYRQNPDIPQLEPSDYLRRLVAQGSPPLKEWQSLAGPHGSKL
Enoyl-CoA hydratase (Rattus norvegicus), sequence (P07896 whole entry): as the sequence (P07896 whole entry, looked up) above

Row | Compound | Hypolipidemic activity (Rattus norvegicus [2]) [%] | Activity (mg) (Rattus norvegicus [3]) [%] | IC50 (Rattus norvegicus [4]) [µM] | IC50 (Rattus norvegicus [5]) [µM] | Fatty acid synthesis (% of untreated control) (Rattus norvegicus [6]) [%] | Activity (uM min-1 mg-1) [7] | residual activity (Rattus norvegicus [9]) [%] | Activity (Rattus norvegicus [10]) [%] | Activity (uM min-1 mg-1) [11] | Incorporation (Rattus norvegicus [12]) [%] | also measured
1 | CC(C)(CCCCCCCCC(C)(C)CC(=O)O)CC(=O)O | 126 | 70 | 100 | 100 | 66 | 16.3 |  |  |  |  | Ki (ATP-citrate synthase [1]): 56 µM
2 | CC(C)(C/C=C\c1ccc(/C=C\CC(C)(C)CC(=O)O)cc1)CC(=O)O |  |  |  |  |  |  | 72 | 98 | 4.5 | 97 | Activity (Rattus norvegicus [8]): 47%
3 | CC(C)(CCCCCCCCCCCCC(C)(C)CC(=O)O)CC(=O)O | 130 | 73 | 150 | 150 | 48 | 17.5 |  |  |  |  | Ki (ATP-citrate synthase [13]): 46 µM
4 | O=C(O)CC(CCCCCCCCCCC(CC(=O)O)(c1ccccc1)c1ccccc1)(c1ccccc1)c1ccccc1 |  |  |  |  |  |  |  |  |  |  | Activity (umol/mg.of protein. min) (µmol/mg protein/min) [14]: 0.45; Activity (nmol/mg.of protein. min) (nmol/mg protein/min) [15]: 4.8; Activity (nmol/mg.of protein. min) (nmol/mg protein/min) [16]: 4.4; Activity (nmol/mg.of protein. min) (nmol/mg protein/min) [17]: 7.2; Activity (umol/g.of liver 75.min) (Rattus norvegicus [18]): 3.9 µmol/g liver/75 min; Activity (umol/g.of liver 75.min) (Rattus norvegicus [19]): 118 µmol/g liver/75 min; Activity (umol/g.of liver 75.min) (Rattus norvegicus [20]): 4.3 µmol/g liver/75 min; Activity (umol/g.of liver 75.min) (Rattus norvegicus [21]): 3.4 µmol/g liver/75 min; Activity (umol/g.of liver 75.min) (Rattus norvegicus [22]): 123 µmol/g liver/75 min; Activity (mg) (Rattus norvegicus [23]): 70.5%; Activity (mg) (Rattus norvegicus [24]): 70%; Activity (mg) (Rattus norvegicus [25]): 58%; Activity (mg) (Rattus norvegicus [26]): 131%; Activity (mg) (Rattus norvegicus [27]): 127%; Activity (mg) (Rattus norvegicus [28]): 101%
5 | CC(C)(CCCCCCCCCC(C)(C)CC(=O)O)CC(=O)O | 112 | 72 |  |  |  |  |  |  |  |  | 
6 | CC(C)(CCCc1ccc(CCCC(C)(C)CC(=O)O)cc1)CC(=O)O |  |  |  |  |  |  | 63 | 84 | 12 | 65 | Activity (Rattus norvegicus [8]): 36%
7 | CC(C)(CCCCCCCCCCCC(C)(C)CC(=O)O)CC(=O)O | 113 | 73 |  |  |  |  |  |  |  |  | 
8 | CC(C)(CCCCCCCCCCCCCCC(C)(C)CC(=O)O)CC(=O)O |  |  | 300 | 300 | 113 | 5 |  |  |  |  | Ki (ATP-citrate synthase [13]): 260 µM
9 | CC(C)(C/C=C\c1ccc(/C=C/CC(C)(C)CC(=O)O)cc1)CC(=O)O |  |  |  |  |  |  | 50 | 25 | 10.5 | 37 | Activity (Rattus norvegicus [8]): 37%
10 | CC(C)(CCCCCCC(C)(C)CC(=O)O)CC(=O)O |  |  | 200 | 300 | 80 | 7.5 |  |  |  |  | Ki (ATP-citrate synthase [29]): 310 µM
11 | CC(C)(CCCC1CCC(CCCC(C)(C)CC(=O)O)CC1)CC(=O)O (stereo not given) |  |  |  |  |  |  | 79 | 63 | 14 | 71 | Plasma cholesterol (Rattus norvegicus [30]): 42 mg %
12 | CC(C)(CCCCCCCCCCC(C)(C)CC(=O)O)CC(=O)O | 111 | 58 | 80 | 80 | 29 | 31 | 48 | 49 | 10.7 | 40 | Ki (ATP-citrate synthase [31]): 16 µM; Plasma cholesterol (Rattus norvegicus [30]): 32 mg %
13 | CC(C)(C/C=C/c1ccc(/C=C/CC(C)(C)CC(=O)O)cc1)CC(=O)O |  |  |  |  |  |  | 57 | 41 | 18.6 | 57 | Activity (Rattus norvegicus [8]): 28%
14 | CC(C)(CCCCCCCCCCCCCCCCC(C)(C)CC(=O)O)CC(=O)O |  |  | 400 | 400 | 158 | 3.5 |  |  |  |  | Ki (ATP-citrate synthase [13]): 320 µM
